# Only some compounds are listed: those with a hit (about 2.9% of all), similar ones and a draw of the others.
# M1 ag parental: nonselective activator or artifact in parental CHO-K1 cells. Fluo-8 calcium fluorescence; scaled to maximal ATP response, vehicle zero. activation, % at 3 µM. 0.48% of 360,000 active. AID 602248; in the data active means activation above about 15%;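 further: untransfected CHO-K1 host cells lacking M1 receptor as counterscreen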
# CHO-K1 Ca antag: counter-screen for M1 antagonists: effect in parental CHO-K1 cells; ATP-induced calcium, Fluo-8 fluorescence; inhibition, % at 3 µM; 0.6% of 360,000 active;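 active means inhibition above a per-plate cutoff, the plate's mean sample inhibition plus 3 SD, cut at about 24% in these data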;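 further: 0% = DMSO plus EC80 ATP and 100% = DMSO alone without ATP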
# M1 PAM parental: M1 PAM counterscreen hit in parental CHO-K1 cells. ATP EC20, Fluo-8 calcium fluorescence; 0% at ATP EC20, 100% at ATP max. activation, % at 3 µM. 0.02% of 360,000 active. AID 602247;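 active means activation above the run cutoff, the mean activation of all test compounds plus 3 SD, cut at about 40% in these data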;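 further: peak over basal fluorescence ratio in a 140 s read after ATP addition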
# CHO parental Ca: signal in parental CHO cells, OX1R antagonist counter-screen; 0.63% of 330,000 active; inhibition, % at 5.6 µM; parental CHO-K1, ATP-induced calcium, Fluo-8 fluorescence; AID 463079;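 active means inhibition above that plate's mean sample inhibition plus 3 SD, cut at about 26% in these data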;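 further: 0% = ATP-challenged DMSO wells and 100% = DMSO wells without ATP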
#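 material = parental CHO cells | also added = ATP as calcium-mobilizing challenge | dosing = single point at 5.6 µM | detection = intracellular calcium via Fluo-8 no-wash fluorescent dye | read-out = % inhibition | benchmarks = low control ATP plus DMSO, high control DMSO only | repeats = one well per compound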
# OX1R antag-1: blocks the human orexin 1 receptor; OX1R-expressing cells, FRET antagonist read-out; inhibition, % at 6.6 µM; 1.8% of 330,000 active; in the data active means inhibition mostly above about 38%, no sharp cut-off; inactive means mostly below about 40%;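 further: 0% = agonist challenge alone and 100% = reference antagonist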
# Target sequence (O43613 whole entry, looked up): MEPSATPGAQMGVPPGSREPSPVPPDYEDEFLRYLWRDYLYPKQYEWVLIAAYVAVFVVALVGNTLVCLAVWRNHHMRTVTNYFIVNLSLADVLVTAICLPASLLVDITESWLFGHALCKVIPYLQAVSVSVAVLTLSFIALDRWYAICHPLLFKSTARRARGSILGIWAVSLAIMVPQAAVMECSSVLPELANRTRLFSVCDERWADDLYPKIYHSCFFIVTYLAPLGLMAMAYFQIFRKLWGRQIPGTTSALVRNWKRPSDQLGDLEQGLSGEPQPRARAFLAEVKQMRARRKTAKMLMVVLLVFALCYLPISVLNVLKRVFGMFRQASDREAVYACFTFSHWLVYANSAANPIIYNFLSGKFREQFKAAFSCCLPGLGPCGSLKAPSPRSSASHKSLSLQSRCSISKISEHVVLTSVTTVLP
# OX1R antag-2: blocks the human orexin 1 receptor; O43613; CHO/OX1R cells, Fluo-8 calcium fluorescence, orexin A; inhibition, % at 5 µM; 0.43% of 330,000 active;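 active means inhibition above its plate's threshold, mean inhibition of all tested compounds on the plate plus 3 SD, cut at about 37% in these data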;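 further: 0% = orexin A challenge wells and 100% = SB-334867-A antagonist wells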
# OX1R HTRF confirm: confirmation of human orexin 1 receptor antagonists, HTRF format; OX1R-expressing cells, HTRF antagonist assay; AID 492964; shares compounds with OX1R antag-1; inhibition, % at 6.6 µM; 49% of 1,800 active; in the data active means inhibition above about 55%;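 further: CHO cells expressing OX1R stimulated with orexin A at about EC80; 0% = agonist challenge alone and 100% = reference antagonist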
# CHO-K1 HTRF: signal in parental CHO-K1 cells, OX1R antagonist counter-screen | shares compounds with OX1R antag-1 | HTRF counterscreen | inhibition, % at 6.6 µM | 48% of 1,800 active; in the data active means inhibition above about 17%;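 further: 0% = agonist challenge with vehicle and 100% = vehicle alone without agonist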
# * hit, by the source's call; nt = no result shown.
SMILES,M1 ag parental,CHO-K1 Ca antag,M1 PAM parental,CHO parental Ca,OX1R antag-1,OX1R antag-2,OX1R HTRF confirm,CHO-K1 HTRF
CC1(C(=O)NCCC#N)CCN1C(=O)C1(c2ccccc2)CCCC1 (stereo not drawn),1,-9,13,nt,nt,nt,nt,nt
C#CCNC(=O)c1cc2c(Br)ccc(Br)c2nc1N,1,-24,12,nt,nt,nt,nt,nt
COC(=O)C1=CN(Cc2ccccc2)C=C(C(=O)OC)C1c1ccc(OC)c(OC)c1,0,-5,20,-16,6,-18,nt,nt
O=C1OC(c2ccccc2)(c2ccc(O)cc2)c2ccccc21 (stereo not drawn),-1,8,-20,nt,nt,nt,nt,nt
O=C(c1ccc([N+](=O)[O-])cc1[N+](=O)[O-])N1CCCC1,1,-12,15,1,112*,-15,41,46*
Cc1ccccc1-n1nc(C(=O)O)c(C)c(C#N)c1=O,0,1,-1,2,101*,-13,50,36*
CCOC(=O)C1(CCCc2ccccc2)CCN(C(=O)CSC)CC1,2,-13,4,-14,9,-21,nt,nt
Cc1ccc(S(=O)(=O)NCCNS(=O)(=O)c2ccccc2Br)cc1,0,-10,7,-7,11,-9,nt,nt
Fc1ccc(-c2cc3nc(-c4ccccc4)cc(N4CCOCC4)n3n2)cc1,0,-24,12,-13,7,-27,nt,nt
Cc1ccccc1N(CC(=O)NCCSc1ccccn1)S(=O)(=O)c1ccccc1,2,-12,23,-31,40,-21,nt,nt
CCS(=O)(=O)c1ccc(-c2cccc(NC(=O)COc3ccc(Cl)cc3)c2)nn1,6,-4,-17,-6,13,9,nt,nt
CCOC(=O)c1ccc(-c2c(C(=O)OCC)oc3cc(O)c(CC)cc3c2=O)o1,7,10,3,-9,83*,11,27,9
S=c1[nH]nc2nnc3ccccc3n12,0,4,-12,2,85*,-11,88*,79*
C[C@@H]1CN([C@@H](C)CO)C(=O)CCCn2nncc2CO[C@H]1CN(C)S(=O)(=O)c1cccc(C#N)c1,1,-4,21,nt,nt,nt,nt,nt
CCN(CC)C(=O)CSc1nnc2nnc3cc(Cl)ccc3n12,1,-9,-13,-16,108*,-27,70*,126*
COCCN(C(=S)Nc1c(C)cccc1C)C(C)c1cccs1 (stereo not drawn),3,-2,10,-5,147*,-13,33,5
CN1C2=CC=CC=CC2=[N+](C)C12C=CC(=[N+]([O-])[O-])C=C2[N+](=O)[O-] (stereo not drawn),0,0,-9,-9,144*,-13,68*,90*
O=c1c2ccccc2nc2ccc(N3CCOCC3)nn12,0,7,-6,-4,94*,-11,31,37*
O=C1NN(c2ccccc2)C(=O)/C1=C\c1ccc(-c2cc([N+](=O)[O-])ccc2O)o1,4,-1,16,nt,nt,nt,nt,nt
CC(C)c1nn2c(N)c(/C=C3\C=Nc4ccccc43)c(=O)nc2s1,4,1,-8,-11,82*,2,66*,9
CCN(CC)C(=O)CSc1nnc2nnc3cc(C)ccc3n12,0,-3,-4,-21,91*,-19,60*,103*
CCOC(=O)c1cc2c(=O)n3ccccc3nc2n(CC2CCCO2)c1=NC(C)=O (stereo not drawn),1,-3,6,-17,108*,-27,39,56*
CCc1nc2c(OCCc3cccc(OC)c3)cccn2c1N(C=O)Cc1ccccc1,1,12,-8,nt,nt,nt,nt,nt
O=C1C(=O)N(CCN2CCOCC2)C(c2ccccn2)/C1=C(/O)c1ccccc1 (stereo not drawn),1,-6,4,-7,178*,-5,26,36*
COC(=O)CCC(=O)OC1(C)C(=O)C=C2C=C(C3CC3)N(CC3CC3)C=C2C1=O (stereo not drawn),1,-12,14,-16,37,-14,nt,nt
SMILES,M1 ag parental,CHO-K1 Ca antag,M1 PAM parental,CHO parental Ca,OX1R antag-1,OX1R antag-2,OX1R HTRF confirm,CHO-K1 HTRF
O=C(c1ccc(Cl)cc1[N+](=O)[O-])N1CCOCC1,0,17,-10,-3,24,-14,nt,nt
Cc1c(NC(=O)c2ccc(S(=O)(=O)N(C)C)cc2)cccc1-n1cnnn1,1,-9,10,4,-3,4,nt,nt
CCSc1c(C(=O)NC)ccc2c1C(=O)c1ccccc1C2=O,0,11,-3,-4,91*,-14,58*,92*
O=c1[nH]c(=O)c2nc(-c3ccc(Cl)cc3)cnc2[nH]1,-1,5,-12,-6,77*,-5,52,68*
CCc1nnc(N/N=C/c2cccs2)n1N,0,-5,12,-6,84*,12,20,14
C=CCn1c(-c2cccc([N+](=O)[O-])c2)n[nH]c1=S,1,-7,22,-2,46,-3,nt,nt
COc1ccc(-n2c(C)cc(/C=N/Nc3nnc(C)n3N)c2C)cc1,1,6,7,-16,108*,-13,22,14
CC(=O)Nc1cccc(-c2nc3ccccc3o2)c1,0,-2,-6,-11,80*,25,66*,1
O=C(CN1CCN(S(=O)(=O)c2ccc(Cl)c(Cl)c2)CC1)N1CCCC1,-1,-14,16,-18,8,-3,nt,nt
Cc1ccc(S(=O)(=O)NC2=C(N3CCN(Cc4ccccc4)CC3)C(=O)c3ccccc3C2=O)cc1,0,-10,15,-18,24,-30,nt,nt
COC(=O)c1c(NC(=O)c2nc3ccccc3s2)sc2c1CCN(C(C)=O)C2,1,2,13,-12,22,-16,nt,nt
O=C(CNC(=O)c1cccs1)NCC(=O)OCC(=O)c1ccc([N+](=O)[O-])cc1,0,12,15,-5,103*,-3,36,43*
CCOC(=O)c1cccc(NC(=O)CCCn2c(=O)c3cccn3c3cccnc32)c1,0,-8,19,-23,80*,-9,80*,8
O=C(COC(=O)c1c[nH]c2ccccc12)Nc1ccc(F)cc1,2,-9,6,2,9,3,nt,nt
CC1CC(=O)N(CC(=O)Nc2ccc(Br)cc2)c2ccccc2S1(=O)=O (stereo not drawn),3,-18,13,-25,3,-9,nt,nt
O=c1/c(=C/c2ccccn2)sc2nc3ccccc3n12,1,1,5,1,13,-9,nt,nt
